Source: paper PMC5008178 (Molecular Microbiology, 2015)
Read-outs that look alike come from different tables or passages of the source. Blank lines part the entries; values can stand above or below the compound they belong to.

Legend:
Tar = Tar (Escherichia coli, UniProt P07017); assay: FRET response in receptorless cells expressing Tar as sole receptor; format: cell-based; conditions: Tar-only cells; for response mediated by Tar, in words: sub-millimolar range
Outline: (§1)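 Receptorless E. coli VS181 [Δ(cheY cheZ) Δ(tar tsr tap trg aer)] carries the CheY‑YFP/CheZ‑CFP pair (pVS88) and a plasmid with the single receptor. Cells are grown in TB at 34°C, 275 r.p.m., with inducers, and harvested at OD600 0.6. Buffer‑adapted cells get step addition and then removal of amino acid. YFP/CFP ratio (kinase activity) is read by fluorescence microscopy.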

Tsr = Tsr (Escherichia coli, UniProt P02942); assay: FRET response in receptorless cells expressing Tsr as sole receptor; format: cell-based; conditions: for response mediated by Tsr, in words: Tsr-only cells, sub-millimolar range
Chain of Tsr (P02942 whole entry): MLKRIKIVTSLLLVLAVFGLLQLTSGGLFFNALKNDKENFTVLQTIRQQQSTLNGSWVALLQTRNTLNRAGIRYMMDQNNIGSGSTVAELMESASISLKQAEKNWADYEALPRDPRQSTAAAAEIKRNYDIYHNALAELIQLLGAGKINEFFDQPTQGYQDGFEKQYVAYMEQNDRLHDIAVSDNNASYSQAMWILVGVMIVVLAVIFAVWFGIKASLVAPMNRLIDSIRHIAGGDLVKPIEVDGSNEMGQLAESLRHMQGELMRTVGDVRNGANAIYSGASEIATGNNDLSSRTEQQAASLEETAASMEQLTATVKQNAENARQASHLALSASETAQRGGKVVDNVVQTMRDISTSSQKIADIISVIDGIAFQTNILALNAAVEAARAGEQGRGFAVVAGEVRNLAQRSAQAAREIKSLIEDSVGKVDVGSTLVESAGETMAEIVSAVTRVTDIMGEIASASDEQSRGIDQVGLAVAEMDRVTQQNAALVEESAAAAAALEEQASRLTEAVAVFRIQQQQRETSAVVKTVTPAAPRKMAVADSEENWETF
Chain of Tsr (P0A964 whole entry partner): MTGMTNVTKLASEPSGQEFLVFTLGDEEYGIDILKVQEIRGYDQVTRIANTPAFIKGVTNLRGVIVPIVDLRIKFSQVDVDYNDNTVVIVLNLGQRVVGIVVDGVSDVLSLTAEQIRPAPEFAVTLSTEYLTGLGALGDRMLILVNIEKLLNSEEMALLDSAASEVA
Chain of Tsr (P07363 whole entry partner): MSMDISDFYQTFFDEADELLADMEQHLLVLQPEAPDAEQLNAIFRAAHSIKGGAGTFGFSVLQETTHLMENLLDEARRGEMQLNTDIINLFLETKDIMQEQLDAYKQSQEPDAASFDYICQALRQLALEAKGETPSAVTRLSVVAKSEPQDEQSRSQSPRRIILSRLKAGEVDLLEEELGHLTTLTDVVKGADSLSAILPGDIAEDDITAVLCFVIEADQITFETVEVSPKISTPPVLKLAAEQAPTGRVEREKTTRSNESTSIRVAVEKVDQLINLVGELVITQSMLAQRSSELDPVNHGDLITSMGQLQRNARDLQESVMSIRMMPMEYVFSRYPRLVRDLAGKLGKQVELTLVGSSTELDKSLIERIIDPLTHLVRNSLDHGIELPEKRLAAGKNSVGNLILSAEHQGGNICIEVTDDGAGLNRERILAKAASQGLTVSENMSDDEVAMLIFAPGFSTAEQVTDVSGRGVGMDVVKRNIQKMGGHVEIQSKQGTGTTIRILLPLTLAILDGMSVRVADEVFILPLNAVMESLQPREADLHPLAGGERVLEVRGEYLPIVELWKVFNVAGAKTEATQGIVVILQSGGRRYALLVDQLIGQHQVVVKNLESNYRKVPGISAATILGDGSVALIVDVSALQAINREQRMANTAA
Outline: as §1

[1] = test system: chemotaxis pathway in B. subtilis; assay: microbe, parasite or virus in culture; format: cell-based, Bacillus subtilis; conditions: for EC50: read-out: EC50 of attractant FRET response
[2] = test system: chemotaxis pathway in E. coli; assay: microbe, parasite or virus in culture; format: cell-based, Escherichia coli; conditions: for EC50: Escherichia coli; for repellent response in wild type, in words: wild-type E. coli cells, tested up to 1 mM where no response
E. coli = assay: Growth inhibition by individual amino acids in M9 glucose medium; format: cell-based, Escherichia coli; conditions: 1 mM amino acid, M9 minimal glucose medium, culture density after 8 h
Outline: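 Cells grown in modified M9 (47 mM Na2HPO4, 22 mM KH2PO4, 8 mM NaCl, 2 mM MgSO4, 100 μM CaCl2) with glucose as carbon source. A single L‑amino acid (1 mM final) was added at the start; 37°C, 120 r.p.m. OD600 read after 8 h and normalised to a control culture without added amino acid.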

[3] = read-out: EC50 of attractant FRET response
[4] = read-out: EC50 of repellent response

Chain of Tar (P07017 whole entry): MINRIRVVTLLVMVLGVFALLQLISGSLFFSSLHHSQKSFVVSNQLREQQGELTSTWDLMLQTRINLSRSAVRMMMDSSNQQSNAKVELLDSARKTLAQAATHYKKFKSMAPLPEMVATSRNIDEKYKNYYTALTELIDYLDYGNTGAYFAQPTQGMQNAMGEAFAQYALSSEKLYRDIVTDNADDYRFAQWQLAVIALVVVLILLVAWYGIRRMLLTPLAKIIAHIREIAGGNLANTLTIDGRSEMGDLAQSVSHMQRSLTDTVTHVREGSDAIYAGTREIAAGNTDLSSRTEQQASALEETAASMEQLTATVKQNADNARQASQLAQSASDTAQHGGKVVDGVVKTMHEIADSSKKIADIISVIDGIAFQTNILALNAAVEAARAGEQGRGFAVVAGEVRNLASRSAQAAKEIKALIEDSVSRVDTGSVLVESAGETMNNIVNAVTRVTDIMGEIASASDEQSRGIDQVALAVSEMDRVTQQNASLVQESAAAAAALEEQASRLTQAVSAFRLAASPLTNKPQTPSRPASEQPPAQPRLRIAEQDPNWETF
Chain of Tar (P0A964 whole entry partner): as the sequence (P0A964 whole entry partner) above
Chain of Tar (P07363 whole entry partner): as the sequence (P07363 whole entry partner) above

SMILES: N=C(N)NCCC[C@H](N)C(=O)O [Arginine]
FRET response in words ([1]; B. subtilis): did not elicit clear responses

SMILES: N[C@@H](CCC(=O)O)C(=O)O [Glutamate]
repellent response in wild type, in words [2]: no obvious repellent response
response mediated by Tar, in words (Tar): attractant responses
repellent response in Tsr-only cells, in words (Tsr): weak repellent responses
EC50 ([1]; B. subtilis): > 1000 µM

SMILES: NC(=O)CC[C@H](N)C(=O)O [Glutamine]
repellent response in wild type, in words [2]: no obvious repellent response
repellent response in Tsr-only cells, in words (Tsr): weak repellent responses

SMILES: N[C@@H](Cc1c[nH]cn1)C(=O)O [Histidine]
repellent response in wild type, in words [2]: no obvious repellent response
repellent response in Tsr-only cells, in words (Tsr): weak repellent responses
FRET response in words ([1]; B. subtilis): lesser maximal activation

SMILES: NCCCC[C@H](N)C(=O)O [Lysine]
FRET response in words ([1]; B. subtilis): did not elicit clear responses

SMILES: N[C@@H](Cc1ccccc1)C(=O)O [Phenyalanine, phenylalanine]
repellent response in wild type, in words [2]: no obvious repellent response
repellent response in Tsr-only cells, in words (Tsr): weak repellent responses

SMILES: O=C(O)[C@@H]1CCCN1 [Proline]
EC50 ([1]; Bacillus subtilis): < 1 µM

SMILES: C[C@@H](O)[C@H](N)C(=O)O [Threonine]
attractant response in words ([2]; wild-type E. coli, millimolar concentrations): weak attractant responses

SMILES: N[C@@H](Cc1c[nH]c2ccccc12)C(=O)O [Tryptophan]
EC50 [2, 4]: 100 to 3000 µM
repellent response in wild type, in words [2]: clear repellent responses
FRET response in words ([1]; B. subtilis): lesser maximal activation

SMILES: N[C@@H](Cc1ccc(O)cc1)C(=O)O [Tyrosine]
FRET response in words ([1]; B. subtilis): lesser maximal activation

Continued, in another order:

response mediated by Tar, in words (Tar): attractant responses
response mediated by Tsr, in words (Tsr): attractant responses
SMILES: C[C@H](N)C(=O)O [Alanine]

response mediated by Tar, in words (Tar): attractant responses
response mediated by Tsr, in words (Tsr): attractant responses
EC50 ([1]; Bacillus subtilis): < 1 µM
SMILES: NC(=O)C[C@H](N)C(=O)O [Aparagine, Asparagine]

EC50 [2, 3]: < 10 µM
response mediated by Tar, in words (Tar): attractant responses
repellent response in Tsr-only cells, in words (Tsr): weak repellent responses
EC50 ([1]; Bacillus subtilis): > 1000 µM
SMILES: N[C@@H](CC(=O)O)C(=O)O [Aspartate]
repellent response in wild type, in words [2]: no obvious repellent response

EC50 [2, 3]: < 10 µM
response mediated by Tar, in words (Tar): attractant responses
response mediated by Tsr, in words (Tsr): attractant responses
EC50 ([1]; Bacillus subtilis): < 1 µM
SMILES: N[C@@H](CS)C(=O)O [Cysteine]
growth inhibition (E. coli): significant growth inhibition

response mediated by Tar, in words (Tar): attractant responses
response mediated by Tsr, in words (Tsr): attractant responses
SMILES: NCC(=O)O [Glycine]

EC50 [2, 4]: 100 to 3000 µM
SMILES: CC[C@H](C)[C@H](N)C(=O)O [Isoleucine]
repellent response in wild type, in words [2]: clear repellent responses

EC50 [2, 4]: 100 to 3000 µM
SMILES: CC(C)C[C@H](N)C(=O)O [Leucine]
repellent response in wild type, in words [2]: clear repellent responses
growth inhibition (E. coli): significant growth inhibition

response mediated by Tar, in words (Tar): attractant responses
SMILES: CSCC[C@H](N)C(=O)O [Methionine]
attractant response in words [2]: weak attractant responses

EC50 [2, 3]: < 10 µM
level at which the response saturated (Tar; saturating concentration): ~20 % of the initial activity
response mediated by Tar, in words (Tar): attractant responses
response mediated by Tsr, in words (Tsr): attractant responses
SMILES: N[C@@H](CO)C(=O)O [Serine]
growth inhibition (E. coli): significant growth inhibition

EC50 [2, 4]: 100 to 3000 µM
SMILES: CC(C)[C@H](N)C(=O)O [Valine]
repellent response in wild type, in words [2]: clear repellent responses
growth inhibition (E. coli): significant growth inhibition
